MBD2 inh: MBD2-methylated oligo binding inhibition | Q9UBB5 | TR-FRET, MBD2 binding to methylated oligonucleotide | inhibition, % at 4.4 µM | actives 0.31% (n = 370,000) | AID 686964; in the data active = inhibition above about 13%
UHRF1 MBD2 ctr: human UHRF1 methylated DNA binding inhibitors; UHRF1 binding to methylated oligo, TR-FRET; inhibition, % at 4.4 µM; actives 0.75% (n = 370,000); AID 687016;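 note: UHRF1 SRA domain binding a hemimethylated CpG hairpin DNA probe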
Target sequence (Q96T88 whole entry, looked up, the tested form may be a part): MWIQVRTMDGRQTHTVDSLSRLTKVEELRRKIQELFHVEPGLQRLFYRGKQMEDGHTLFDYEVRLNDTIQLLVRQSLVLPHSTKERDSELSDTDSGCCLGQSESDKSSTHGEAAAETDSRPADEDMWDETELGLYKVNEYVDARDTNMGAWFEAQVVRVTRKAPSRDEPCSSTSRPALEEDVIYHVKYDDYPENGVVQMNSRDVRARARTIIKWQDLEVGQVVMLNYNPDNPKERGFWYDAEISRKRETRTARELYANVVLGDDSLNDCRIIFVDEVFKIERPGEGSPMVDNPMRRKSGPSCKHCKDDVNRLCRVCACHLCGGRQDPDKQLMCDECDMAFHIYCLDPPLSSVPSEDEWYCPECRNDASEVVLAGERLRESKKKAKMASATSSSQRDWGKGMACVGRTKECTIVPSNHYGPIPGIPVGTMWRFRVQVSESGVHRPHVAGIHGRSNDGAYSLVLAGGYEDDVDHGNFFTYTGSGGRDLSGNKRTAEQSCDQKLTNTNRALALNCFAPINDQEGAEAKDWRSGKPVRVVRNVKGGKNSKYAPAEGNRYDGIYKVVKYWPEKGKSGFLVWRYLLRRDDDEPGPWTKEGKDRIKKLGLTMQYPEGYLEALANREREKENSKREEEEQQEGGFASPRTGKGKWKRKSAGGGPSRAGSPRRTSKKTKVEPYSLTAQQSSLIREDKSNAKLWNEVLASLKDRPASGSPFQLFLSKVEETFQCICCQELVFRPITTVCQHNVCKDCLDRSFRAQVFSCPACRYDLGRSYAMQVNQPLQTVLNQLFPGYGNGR
TDP2 absorb: blocks human TDP2 phosphodiesterase activity | O95551 | recombinant TDP2, T5PNP hydrolysis, p-nitrophenol absorbance 415 nm | inhibition, % at 12.8 µM | actives 0.34% (n = 370,000) | AID 720702;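 active = inhibition above the mean of all tested compounds plus 3 SD, set per campaign, cut at about 25% in these data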
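Assay system: Recombinant human TDP2 | Quantity: 120 nM TDP2 per well | Incubation: 2 h at 37 °C | Signal: Epi absorbance | Evaluation: Percent inhibition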
LEDGF integ inh: blocks HIV-1 LEDGF/p75-dependent DNA integration | TR-FRET IN-LEDGF/p75 DNA integration, Eu/Cy5 | inhibition, % at 3.7 µM | actives 0.64% (n = 370,000) | AID 743269;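 active = inhibition above the screen-wide mean plus 3 SD, cut at about 13% in these data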;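 note: signal is the Cy5 over europium emission ratio at 671 and 618 nm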
UHRF1 DNA bind: counter-screen for MBD2 inhibitors: human UHRF1 methylated DNA binding inhibitors; inhibition, % at 4.4 µM; UHRF1 binding to methylated oligonucleotide, TR-FRET; AID 720530; actives 25% (n = 1,000); shares compounds with MBD2 inh;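 note: UHRF1 SRA domain binding a labeled hemimethylated CpG hairpin DNA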
MBD2 confirm: MBD2-DBD methyl-DNA binding inhibition, TR-FRET confirmation; TR-FRET MBD2-DBD binding to methylated oligonucleotide; shares compounds with MBD2 inh; AID 720531; inhibition, % at 4.4 µM; actives 26% (n = 1,000); in the data active = inhibition above about 14%
Hits are given with their value; . = inactive; / = no result given; ! = not active in a repeat. Shown are actives, neighbours in structure and some others; about 1.6% of the full set was active somewhere. Cut-off read from the data, not from the text of the source, unless noted: active = inhibition above about 21%; inactive = the rest.

SMILES	MBD2 inh	UHRF1 MBD2 ctr	TDP2 absorb	LEDGF integ inh	UHRF1 DNA bind	MBD2 confirm
COc1ccc2nc3cc(Cl)ccc3c(Nc3cc(CN4CCCC4)c(O)c(CN4CCCC4)c3)c2n1	55	72	.	.	86	88
Cc1ccc2cccc(OCC(=O)Nc3cccc(S(=O)(=O)N4CCCC4)c3)c2n1	17	.	.	.	.	.
C#CCOCCOCCOCCNc1nc(N2CCN(C(=O)[C@H](CO)n3cc([C@@H](N)C(C)C)nn3)CC2)nc(N2CCN(C(=O)[C@H](CO)n3cc([C@@H](N)C(C)C)nn3)CC2)n1	15	22	.	.	.	.
CC(OC(=O)Cc1ccsc1)C(=O)Nc1ccc(C(N)=O)cc1 (stereo not given)	.	.	.	.	/	/
O=C(Nc1c[nH]c(=O)[nH]c1=O)c1cc([N+](=O)[O-])cc([N+](=O)[O-])c1	29	.	.	.	.	.
CC(=O)OC[C@@H]1CN(Cc2ccccc2)C[C@H](n2ccc3c(N)ncnc32)O1	36	.	.	.	.	.
Cn1cnc([N+](=O)[O-])c1S(=O)(=O)Oc1ccccc1	14	.	.	.	.	.
OCCCNc1c2ccccc2nc2ccccc12	31	28	.	.	33	34
CCN(CC)CCN1C(=O)c2cccc3cc(N)cc(c23)C1=O	14	.	.	.	.	.
COc1ccc(NC(=O)COC(=O)CC23CC4CC(CC(C4)C2)C3)c([N+](=O)[O-])c1	46	.	.	.	.	.
CCN(CC)CCNc1nc2cc(OC)c(OC)cc2c2nc(-c3ccccc3)nn12	31	38	.	.	34	25
COc1ccc(CCN(Cc2cc3cccc(C)c3[nH]c2=O)C(=O)NC2CCCCC2)cc1OC	.	.	.	.	/	/
CCC(=O)c1ccc(OCC(=O)NCc2ccccc2CN2CCCC2)cc1	35	.	.	.	.	.
CCNc1nc(C)c(CN(C(C)=O)c2ccccc2)nc1C#N	.	.	.	.	/	/
COC(=O)c1ccc2nc(-c3ccc(F)cc3)c(Cc3ccccc3OC)n2c1	.	.	.	.	/	/
O=C(CSc1nnc(-c2cccs2)n1-c1ccccc1)N1CCCc2ccccc21	.	.	.	.	/	/
CC(C)(C)NC(=O)C(c1ccc(C#N)cc1)n1c(=O)c(-c2cc3ccccc3[nH]2)nc2ccccc21 (stereo not given)	.	.	.	.	/	/
O=S(=O)(c1ccc(Cl)cc1)N1CCN(Cc2c[nH]c3ccccc23)CC1	.	.	.	.	/	/
COc1ccc(N2CC(C(=O)N[C@@H](C)C(=O)NC(C)c3ccccc3)CC2=O)cc1 (stereo not given in full)	.	.	.	.	/	/
CC1Cc2ccccc2N1S(=O)(=O)c1ccc2c(c1)n(C)c(=O)c(=O)n2C (stereo not given)	14	.	.	.	.	.
CN1CCN(C(=O)/C=C/c2cccc(Cl)c2)CC1	.	.	.	.	/	/
Cc1cc(Nc2ccccc2Cl)c2ccccc2n1	.	.	.	.	/	/
O=C(N=Nc1c(O)n(Cc2ccccc2)c2ccccc12)c1ccc(O)cc1	41	.	.	.	.	.
CCN(Cc1ccccc1)S(=O)(=O)c1c(C)[nH]c(C)c1C(=O)N1CCCCC1	14	.	.	.	.	.
CCOC(=O)c1c(C)[nH]c(C(=O)COC(=O)c2c(CC)noc2C)c1C	.	.	.	.	/	/
SMILES	MBD2 inh	UHRF1 MBD2 ctr	TDP2 absorb	LEDGF integ inh	UHRF1 DNA bind	MBD2 confirm
CC(C)c1ccc2oc(=O)cc(CN3CCN(c4ccccc4)CC3)c2c1	.	.	.	.	/	/
Cc1ccc(-n2ncc3c2CCCC3NC(=O)CCc2cnn(C)c2)cc1C (stereo not given)	.	.	.	.	/	/
CN1CCn2cnc(C(=O)Nc3ccc(CNC(=O)OC(C)(C)C)cc3)c2C1=O	15.4	25.5	.	.	.	.
Cc1cccc(CN2CCN(C3CN(Cc4cn(Cc5cccc(C(F)(F)F)c5)nn4)S(=O)(=O)C3)CC2)c1 (stereo not given)	14	.	.	.	.	.
O=C1c2ccccc2C(=O)c2c(NCCCN(CCO)CCO)cccc21	56	36	.	.	57	59
O=C(/C=C/c1ccc2ccccc2c1)c1ccoc1	20.4	.	.	.	.	.
Cc1c(C(=O)Nc2cccc(F)c2)cnn1-c1ccccc1	13	.	.	.	.	.
Cc1ccc(S(=O)(=O)N2[C@H](CC(=O)c3cccc4ccccc34)OC[C@@H]2C(C)C)cc1	.	.	.	.	/	/
O=C(Nc1ccc(F)c(C(F)(F)F)c1)Nc1nnc(-c2ccncc2)s1	15	.	.	.	.	.
Cc1ccc(C(=O)CC(C(=O)O)n2cccn2)cc1 (stereo not given)	.	.	.	.	/	/
CCN(CC)C(=O)c1cc2c(=O)c3cc(F)ccc3oc2nc1C	19	.	.	.	.	.
CC(=O)Nc1sc2c(c1-c1nc3ccccc3s1)CCN(C(C)C)CC2	22	.	.	.	.	26
COc1ccc(Cc2c(-c3ccc(C)cc3)nc3ccc(Cl)cn23)c(C)c1	.	.	.	.	/	/
Cc1ccc(OCC(=O)Nc2cccc(S(=O)(=O)N3CCCCC3)c2)c([N+](=O)[O-])n1	.	.	.	.	/	/
Cc1ccc(C(=O)CC(C(=O)O)n2cncn2)cc1 (stereo not given)	41	.	.	.	.	.
CC(=O)c1ccc(S(=O)(=O)NC2CCSc3ccccc32)cc1 (stereo not given)	.	.	.	.	/	/
CC(NC(=O)c1ccc(N(C)C)cc1)C(c1cccs1)N1CCN(C)CC1 (stereo not given)	.	.	.	.	/	/
COc1ccc(NC(=O)CSc2nc3[nH]ncc3c(=O)n2-c2ccccc2OC)cc1OC	16.6	26.0	.	.	.	.
Cc1cccc2c(N=NC(=O)c3ccc(NS(=O)(=O)c4cccs4)cc3)c(O)[nH]c12	21	.	.	.	.	.
Cc1ccc(CNC(=O)c2nnn(-c3cccc(C)c3)c2N)cc1	15	28	.	.	.	.
O=C(COC(=O)c1c2c(nc3ccccc13)/C(=C/c1ccco1)CC2)NC1CCCC1	14	45	.	39	43	32
O=C1NC2c3c(Cl)sc(Cl)c3C(=O)C2O1 (stereo not given)	14	35	.	.	32	16
COc1cc(-c2nnc(COC(=O)c3ccc(C)o3)o2)cc(OC)c1OC	18	39	.	.	.	.
Fc1ccc(-c2nc3c4ccccc4ccn3c2Cc2ccccc2)cc1	.	.	.	.	/	/
COc1cc(/C=C2/NC(=O)NC2=O)cc(Br)c1OCc1ccccc1	.	.	.	.	/	/
O=C1N/C(=C/c2ccc(N3CCOCC3)o2)C(=O)N1c1ccccc1	.	.	.	.	/	/
CC1(C)Cc2c(c(-c3ccccc3)[nH]c(=O)c2C#N)CS1	.	.	.	.	/	/
